Laboratory results: ChEMBL document CHEMBL4038284, “Synthesis of novel quinoline-based 4,5-dihydro-1H-pyrazoles as potential anticancer, antifungal, antibacterial and antiprotozoal agents” (Eur J Med Chem, 2017)
≈ marks a conversion by molar mass, not a printed value.

How the values were obtained:
Assay type in all cases: functional
LOX IMVI = assay: Growth inhibition of human LOXIMVI cells incubated for 48 hrs by sulforhodamine B assay; details: for CC50: read-out: LC50 (the source's name)
Procedure, shortened: (§1)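 Five-dose NCI SRB assay at 100, 10, 1.0, 0.1 and 0.01 μM for 48 h at 37 °C, 5% CO2. Medium was RPMI-1640 with 5% FBS and 2 mM glutamine. Time-zero plates were TCA-fixed at compound addition, A515 read after SRB staining. GI50 was solved from [(Ti−Tz)/(C−Tz)]×100 = 50. Values beyond the tested range are given as > or <.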

HOP-92 = assay: Growth inhibition of human HOP92 cells incubated for 48 hrs by sulforhodamine B assay; details: HOP-92, 48 h; procedure, shortened: as §1
BT-549 = assay: Growth inhibition of human BT549 cells incubated for 48 hrs by sulforhodamine B assay; details: BT-549, 48 h; for CC50: read-out: LC50 (the source's name)
Procedure, shortened: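 NCI five-dose SRB assay (100, 10, 1.0, 0.1, 0.01 µM) with 48 h exposure in RPMI-1640 with 5% FBS and 2 mM L-glutamine. Cells fixed with TCA and stained with SRB, read at 515 nm. GI50 is the concentration where [(Ti−Tz)/(C−Tz)]×100 = 50.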

NCI-H522 = assay: Growth inhibition of human NCI-H522 cells incubated for 48 hrs by sulforhodamine B assay; details: NCI-H522, 48 h; for CC50: read-out: LC50 (the source's name)
Procedure, shortened: (§2)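 NCI 60-line screen. Cells in RPMI-1640 with 5% FBS and 2 mM L-glutamine, preincubated 24 h, then time-zero plates TCA-fixed. Compounds from DMSO stocks given at five final concentrations (100, 10, 1.0, 0.1, 0.01 µM) for 48 h at 37 °C, 5% CO2. Cells fixed with 10% TCA, SRB-stained, read at 515 nm. GI50 is the concentration giving 50% lower net protein increase versus control.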

UO-31 = assay: Growth inhibition of human UO31 cells incubated for 48 hrs by sulforhodamine B assay; details: UO-31, 48 h; for CC50: read-out: LC50 (the source's name)
Procedure, shortened: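 NCI-60 panel cells grown in RPMI-1640 with 5% FBS and 2 mM L-glutamine, preincubated 24 h at 37 °C/5% CO2. Time-zero plates were TCA-fixed at compound addition. DMSO stocks were diluted in medium and tested at five final concentrations (100, 10, 1.0, 0.1, 0.01 µM) for 48 h. Cells were TCA-fixed, stained with SRB and read at 515 nm. GI50 = 50% lower net protein increase versus control.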

K562 = assay: Growth inhibition of human K562 cells incubated for 48 hrs by sulforhodamine B assay; details: K562, 48 h; for CC50: read-out: LC50 (the source's name); procedure, shortened: as §2
TK-10 = assay: Growth inhibition of human TK10 cells incubated for 48 hrs by sulforhodamine B assay; details: TK-10, 48 h; for CC50: read-out: LC50 (the source's name); procedure, shortened: as §2
Staphylococcus aureus [1] = assay: Bactericidal activity against methicillin-resistant Staphylococcus aureus ATCC 43300 after 24 hrs by resazurin dye based microdilution assay; details: ATCC 43300, 24 h
Procedure, shortened: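 3 µL of each dilution with no visible growth was plated onto trypticase agar. Gentamicin as control. Duplicate, replicated at least three times.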

Escherichia coli = assay: Bactericidal activity against Escherichia coli ATCC 25922 after 24 hrs by resazurin dye based microdilution assay; details: ATCC 25922, 24 h
Staphylococcus aureus [2] = assay: Bactericidal activity against vancomycin-intermediate Staphylococcus aureus after 24 hrs by resazurin dye based microdilution assay
Staphylococcus aureus [3] = assay: Bactericidal activity against methicillin-sensitive Staphylococcus aureus ATCC 25923 after 24 hrs by resazurin dye based microdilution assay; details: ATCC 25923, 24 h
Klebsiella pneumoniae = assay: Bactericidal activity against carbapenemase positive Klebsiella pneumoniae BAA 1705 after 24 hrs by resazurin dye based microdilution assay; details: BAA 1705, 24 h

Row | Compound | GI50 (LOX IMVI) [nM] | CC50 (LOX IMVI) [nM] | GI50 (HOP-92) [nM] | LC50 (concentration giving 50% net cell kill) (HOP-92) [nM] | GI50 (BT-549) [nM] | CC50 (BT-549) [nM] | GI50 (NCI-H522) [nM] | CC50 (NCI-H522) [nM] | GI50 (UO-31) [nM] | CC50 (UO-31) [nM] | GI50 (K562) [nM] | CC50 (K562) [nM] | GI50 (TK-10) [nM] | CC50 (TK-10) [nM] | MBC (Staphylococcus aureus [1]) [µg/mL] | MBC (Escherichia coli) [µg/mL] | MBC (Staphylococcus aureus [2]) [µg/mL] | MBC (Staphylococcus aureus [3]) [µg/mL] | MBC (Klebsiella pneumoniae) [µg/mL]
1 | O=CN1N=C(c2ccc(Cl)cc2)CC1c1cccc(Nc2ccnc3cc(Cl)ccc23)c1 (stereo not given) | 1290 | 9050 | 1450 | > 100000 | 1780 | > 100000 | 1120 | 66700 | 1700 | > 100000 | 390 | > 100000 | 2340 | > 100000 | – | – | – | – | –
2 | O=Cc1cccc(Nc2ccnc3cc(Cl)ccc23)c1 | – | – | – | – | – | – | – | – | – | – | – | – | – | – | > 1000 | 500 (≈ 1770 µM) | 500 (≈ 1770 µM) | 500 (≈ 1770 µM) | > 1000
3 | COc1ccc(C2=NN(C=O)C(c3cccc(Nc4ccnc5cc(Cl)ccc45)c3)C2)cc1 (stereo not given) | 2520 | 39000 | 3410 | > 100000 | 1930 | > 100000 | 1330 | 61900 | 3250 | > 100000 | 510 | > 100000 | 4240 | 61700 | – | – | – | – | –
4 | COc1cccc2c1C(=O)c1c(O)c3c(c(O)c1C2=O)C[C@@](O)(C(=O)CO)C[C@@H]3O[C@H]1C[C@H](N)[C@H](O)[C@H](C)O1 [DOXORUBICIN] | 70 | – | 100 | – | 230 | – | 30 | 2800 | 490 | – | 190 | 100000 | 380 | 90000 | – | – | – | – | –
5 | COc1ccc(C(=O)/C=C/c2cccc(Nc3ccnc4cc(Cl)ccc34)c2)cc1 | 1580 | > 100000 | 1090 | > 100000 | 1870 | > 100000 | 1880 | > 100000 | 1030 | – | 1640 | 83800 | 1640 | > 100000 | – | – | – | – | –
6 | COc1cc(C(=O)/C=C/c2cccc(Nc3ccnc4cc(Cl)ccc34)c2)cc(OC)c1OC | 370 | 3950 | 1470 | > 100000 | 1230 | 6590 | 590 | 6230 | 570 | 4420 | 400 | > 100000 | 1450 | 6110 | – | – | – | – | –
